# Source: ChEMBL document CHEMBL4616673 (J Med Chem, 2020)
# Several values for one entry are separate records, joined by “and”; a condition that tells them apart may be missing. Equal entries are not always repeated.
# Columns and labels:
# [1] = Acute toxicity in BALB/c mouse assessed as effect on blood TP level at 800 mg/kg, po measured on day 14; type: organism-based; settings: in vivo
# Summary of the method: (§1)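 BALB/c mice, female and male, 6-8 weeks old, given oral doses within 24 h, up to 400 mg/kg (free compound) or 800 mg/kg (nanocrystal formulation). Watched for body weight loss, diarrhea, anorexia, skin ulcer and toxic death. Serum biochemistry panel was run at the end of treatment.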
# Raji [2] = experiment: Induction of apoptosis in human Raji cells assessed as necrotic cells at 0.125 uM measured after 48 hrs by Annexin V-FITC staining based flow cytometry (reference value: 0.21 %); type: functional
# Raji [3] = experiment: Antiproliferative activity against human Raji cells assessed as reduction in cell viability measured after 48 hrs by MTT assay; type: functional, cell-based; settings: Homo sapiens, Raji, 48 h
# [4] = Acute toxicity in BALB/c mouse assessed as effect on blood ALT level at 400 mg/kg, po measured on day 14; type: organism-based; settings: in vivo; summary of the method: as §1
# [5] = Acute toxicity in BALB/c mouse assessed as effect on blood BILT level at 800 mg/kg, po measured on day 14; type: organism-based; settings: in vivo; summary of the method: as §1
# [6] = Half life in rat liver microsomes at 1 uM in presence of NADPH by LC-MS analysis; type: ADME, Microsome
# Summary of the method: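 Compound at 1 μM with 0.5 mg/mL human, rat or mouse liver microsomes and 1 mM NADPH. Stopped with acetonitrile at 0, 5, 15, 30, 45, 60 and 90 min, centrifuged. Supernatant analysed by LC-MS/MS.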
# A549 = experiment: Antiproliferative activity against human A549 cells assessed as reduction in cell viability measured after 48 hrs by MTT assay; type: functional, cell-based; settings: Homo sapiens, A549, 48 h
# [7] = Stability of the compound in pH 9 buffer assessed as decrease in compound concentration at 0.01 mg/ml measured up to 24 hrs by LC-MS analysis; type: physicochemical; settings: read-out: Drug degradation
# Summary of the method: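 Compound at 0.01 mg/mL final in buffer containing 10% acetonitrile at pH 1.0, 4.5, 6.6, 7.4 or 9.0. Held at 37 °C, sampled at 0, 2, 4, 6, 8, 10, 12 and 24 h. Remaining compound by LC-MS.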
# [8] = Toxicity in NOD-SCID nude mouse xenografted with human Raji cells assessed as dermatitis at 40 to 80 mg/kg/day, po administered 6 days a week for 3 weeks; type: organism-based; settings: in vivo
# Summary of the method: (§2)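 Mice, 6-7 weeks old, injected s.c. with 1×10^7 Raji cells in serum-free medium plus basement membrane matrix. At 100–200 mm3 tumours, randomised (n=6). Oral dosing 6 days/week for 3 weeks: 30 mg/kg/d free compound suspended in 5% NMP/95% PEG400, or 40 or 80 mg/kg/d nanocrystal. Body weight and tumour volume measured every 3 days.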
# [9] = Acute toxicity in BALB/c mouse assessed as effect on blood HDL level at 400 mg/kg, po measured on day 14; type: organism-based; settings: in vivo; summary of the method: as §1
# Raji [10] = experiment: Antitumor activity against human Raji cells xenografted in NOD-SCID nude mouse assessed as tumor growth inhibition at 80 mg/kg/day, po administered 6 days a week for 3 weeks relative to control; type: functional; settings: read-out: TGI
# A-375 = experiment: Antiproliferative activity against human A375 cells assessed as reduction in cell viability measured after 48 hrs by MTT assay; type: functional, cell-based; settings: Homo sapiens, A-375, 48 h
# Raji [11] = experiment: Induction of apoptosis in human Raji cells assessed as necrotic cells at 0.031 uM measured after 48 hrs by Annexin V-FITC staining based flow cytometry (reference value: 0.21 %); type: functional
# [12] = Acute toxicity in BALB/c mouse assessed as effect on liver at 800 mg/kg, po measured on day 14 by H and E staining based light microscopic analysis; type: organism-based; settings: in vivo
# Summary of the method: (§3)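 Female and male BALB/c mice, 6-8 weeks old, dosed orally within 24 h at up to 400 mg/kg (free compound) or 800 mg/kg (nanocrystal). At the end of treatment, heart, liver, spleen, lung and kidney were sectioned, stained with H&E and imaged by light microscopy.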
# Raji [13] = experiment: Induction of apoptosis in human Raji cells assessed as live cells at 0.031 uM measured after 48 hrs by Annexin V-FITC staining based flow cytometry (reference value: 98.09 %); type: functional
# Raji [14] = experiment: Induction of apoptosis in human Raji cells assessed as necrotic cells at 0.063 uM measured after 48 hrs by Annexin V-FITC staining based flow cytometry (reference value: 0.21 %); type: functional
# NAMALVA = experiment: Antiproliferative activity against human NAMALWA cells assessed as reduction in cell viability measured after 48 hrs by MTT assay; type: functional, cell-based; settings: Homo sapiens, NAMALVA, 48 h
# [15] = Acute toxicity in BALB/c mouse assessed as effect on blood ALB level at 800 mg/kg, po measured on day 14; type: organism-based; settings: in vivo; summary of the method: as §1
# HeLa = experiment: Antiproliferative activity against human HeLa cells assessed as reduction in cell viability measured after 48 hrs by MTT assay; type: functional, cell-based; settings: Homo sapiens, HeLa, 48 h
# Raji [16] = experiment: Induction of apoptosis in human Raji cells assessed as early apoptotic cells at 0.063 uM measured after 48 hrs by Annexin V-FITC staining based flow cytometry (reference value: 1 %); type: functional
# [17] = Acute toxicity in BALB/c mouse assessed as effect on blood HDL level at 800 mg/kg, po measured on day 14; type: organism-based; settings: in vivo; summary of the method: as §1
# [18] = Toxicity in NOD-SCID nude mouse xenografted with human Raji cells assessed as effect on body weight at 30 mg/kg/day, po administered 6 days a week for 3 weeks and measured every 3 days; type: organism-based; settings: in vivo; summary of the method: as §2
# [19] = Toxicity in NOD-SCID nude mouse xenografted with human Raji cells assessed as effect on body weight at 40 to 80 mg/kg/day, po administered 6 days a week for 3 weeks and measured every 3 days during compound dosing; type: organism-based; settings: in vivo; summary of the method: as §2
# [20] = Acute toxicity in BALB/c mouse assessed as effect on blood CHO1 level at 800 mg/kg, po measured on day 14; type: organism-based; settings: in vivo; summary of the method: as §1
# [21] = Acute toxicity in BALB/c mouse assessed as effect on lung at 800 mg/kg, po measured on day 14 by H and E staining based light microscopic analysis; type: organism-based; settings: in vivo; summary of the method: as §3
# K562 = experiment: Antiproliferative activity against human K562 cells assessed as reduction in cell viability measured after 48 hrs by MTT assay; type: functional, cell-based; settings: Homo sapiens, K562, 48 h
# [22] = Acute toxicity in BALB/c mouse assessed as effect on heart at 800 mg/kg, po measured on day 14 by H and E staining based light microscopic analysis; type: organism-based; settings: in vivo; summary of the method: as §3
# Raji [23] = experiment: Induction of apoptosis in human Raji cells assessed as live cells at 0.125 uM measured after 48 hrs by Annexin V-FITC staining based flow cytometry (reference value: 98.09 %); type: functional
# [24] = Tmax in Sprague-Dawley rat at 25 mg/kg, po administered via gavage by LC-MS analysis; type: ADME, organism-based; settings: in vivo
# Summary of the method: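 Male Sprague-Dawley rats, fasted overnight, jugular vein catheter for serial blood sampling. Single dose of 25 mg/kg by oral gavage or 5 mg/kg by tail-vein injection. Blood drawn at set times and spun at once for plasma, plasma drug by LC-MS. Parameters given as mean, n = 6.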
structure (smiles),measurement,setting,value
O=C1c2ccccc2C(=O)c2c1nnn2-c1cc(F)c(-c2ccccc2F)c(F)c1,Activity,[1],Non-Toxic
same,Activity,Raji [2],0.39%
same,IC50,Raji [3],160 nM
same,Activity,[4],Non-Toxic
same,Activity,[5],Non-Toxic
same,t1/2,[6],19.8 min and 54 min
same,IC50,A549,1650 nM
same,"degraded at 24 h, 0.01 mg/ml",[7],15%
same,Activity,[8],Non-Toxic
same,Activity,[9],Non-Toxic
same,inhibition in vivo at 80 mg/kg/day,Raji [10],68%
same,IC50,A-375,20 nM
same,Activity,Raji [11],0.37%
same,Activity,[12],Non-Toxic
same,Activity,Raji [13],93.14%
same,Activity,Raji [14],0.34%
same,IC50,NAMALVA,990 nM
same,Activity,[15],Non-Toxic
same,IC50,HeLa,> 10 µM
same,Activity,Raji [16],3.08%
same,Activity,[17],Non-Toxic
same,Activity,[18],Non-Toxic
same,Activity,[19],Non-Toxic
same,Activity,[20],Non-Toxic
same,Activity,[21],Non-Toxic
same,IC50,K562,110 nM
same,Activity,[22],Non-Toxic
same,Activity,Raji [23],89.46%
same,Tmax,[24],10 h and 27 h
